# CYP2C9 inhib: inhibitors of human CYP2C9; P11712; CYP2C9 Supersomes, luciferin-H conversion, luminescence; inhibition, % at 5 µM; 20% of 96,000 active;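 active = blocking of liver enzyme CYP2C9 beyond about 50% at 5 µM, limit read from the data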
# CYP2C19 act: increases human CYP2C19 enzyme activity; recombinant CYP2C19, luciferin-H EGE luminescence; stronger effect = higher value; 0 = fully inhibited enzyme, 1 = untreated enzyme; activation factor at 5 µM; 96,000 tested, under 10 active; AID 1025;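 active = activation factor of at least 2 at 5 µM in the primary screen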;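 note: 0 = wells with 2.5 mM tranylcypromine and 1 = vehicle-only wells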
# Target sequence (P33261 whole entry, looked up): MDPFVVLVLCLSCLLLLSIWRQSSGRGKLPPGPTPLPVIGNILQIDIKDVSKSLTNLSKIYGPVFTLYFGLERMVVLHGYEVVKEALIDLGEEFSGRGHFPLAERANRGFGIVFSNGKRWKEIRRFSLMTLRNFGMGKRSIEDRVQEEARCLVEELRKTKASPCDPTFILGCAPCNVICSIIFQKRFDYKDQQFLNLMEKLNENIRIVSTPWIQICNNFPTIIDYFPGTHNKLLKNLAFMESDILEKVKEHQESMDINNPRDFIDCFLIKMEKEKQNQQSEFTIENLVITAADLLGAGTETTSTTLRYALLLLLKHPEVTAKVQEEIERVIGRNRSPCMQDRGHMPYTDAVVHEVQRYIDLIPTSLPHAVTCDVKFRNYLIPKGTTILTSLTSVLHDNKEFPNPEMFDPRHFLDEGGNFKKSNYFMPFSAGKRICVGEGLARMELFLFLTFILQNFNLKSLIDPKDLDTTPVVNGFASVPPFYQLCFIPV
# Cav3 T inh: inhibitors of human Cav3.2 T-type calcium channel; O95180; Cav3.2-expressing cells, Fluo-4 calcium fluorescence FDSS; stronger effect = lower value; B-score at 10 µM; 4% of 100,000 active;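 active = single-dose well whose peak fluorescence ratio is a statistical outlier from its plate by either plate-standardised score or position-corrected B-score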
# CYP2C9 activ: increases human cytochrome P450 2C9 activity. recombinant CYP2C9, luciferin-H conversion, luminescence; stronger effect = higher value; factor 1 = untreated enzyme, 0 = blocked. activation factor at 5 µM. 1.4% of 96,000 active. AID 1024;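 active = activation factor of 2 or more for CYP2C9 at a 5 µM dose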;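 note: 0 = sulfaphenazole-blocked wells and 1 = vehicle-only wells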
# CYP2C19 inhib: inhibitors of human CYP2C19; P33261; CYP2C19 Supersomes, luciferin-H EGE luminescence, 30 min; inhibition, % at 5 µM; 21% of 96,000 active;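 active = CYP2C19 inhibition above a set limit at 5 µM in the primary screen, cut at about 50% in these data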;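 note: plate controls were negative control wells for no effect and 2.5 mM tranylcypromine positive control for full effect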
# HIV Rev-RRE inh: disrupts HIV-1 Rev binding to RRE RNA; 0.79% of 97,000 active; inhibition, % at 8 µM; Rev peptide-RRE RNA binding, FRET; P05866; AID 704;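 active = inhibition above the screen-wide mean plus 3 SD, cut at about 35% in these data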;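 note: 0% = median DMSO wells and 100% = median Neomycin B control wells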
# Target sequence (P05866 whole entry, looked up): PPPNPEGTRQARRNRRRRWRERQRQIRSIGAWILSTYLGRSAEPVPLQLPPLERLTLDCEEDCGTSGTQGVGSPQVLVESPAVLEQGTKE
#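 Test system: Cy5-tagged RRE RNA duplex with fluorescein-tagged Rev peptide; Probe or stimulus: labelled Rev peptide; Schedule: 5 min preincubation and 15 min binding, 25 °C; Signal: FRET fluorescence readout; Evaluation: % inhibition from 671/540 nm acceptor-to-donor ratio, scaled between controls; Control set: DMSO and neomycin B.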
# * marks the source's active call; other numbers are inactive results; x = no result given; [ ] = another dose, or the depositor's remark. In the library only some 27% were active in any assay of this set; here they are far more common.
SMILES,CYP2C9 inhib,CYP2C19 act,Cav3 T inh,CYP2C9 activ,CYP2C19 inhib,HIV Rev-RRE inh
Clc1ccc(-c2cc(CSc3cccc(Cl)c3)on2)cc1,45,0.2,x,0.5,75*,12
CCn1nc(-c2ccccc2)c2nc3ccccc3nc21,19,0.9,x,0.8,12,90*[fluorescence artefact?]
CCC(C(=O)NC1CCCCC1)n1c(SCc2ccccc2F)nc2ccncc21 (configuration not stated),x,x,-2.5,x,x,x
COCCCNC(=O)CS(=O)(=O)Cc1nc(-c2cccc(OC)c2)oc1C,5,1,0.13,0.9,0,-2
Cc1ccc(Cc2c(C)nc3nc(SCC(=O)NCc4ccco4)nn3c2C)cc1,56*,0.7,-1.3,0.4,28,12
O=C(CSc1nc2ccccc2c(=O)n1NC(=O)Cc1ccccc1)NCc1ccccc1Cl,94*,0.1,-3.2,0.1,90*,0
CCOC(=O)c1cnc2c(C)cccc2c1NCc1ccco1,49,0.5,1.5,0.5,47,9
Oc1ccc(/C=N/Nc2cccc3cccnc23)c(O)c1,-205,1,-0.0048,3*,5,-4
O=C(C/C=N/OCc1c(Cl)cccc1Cl)c1ccccc1,0,0.8,-0.92,1,22,13
O=C(CSc1c[nH]c2ccccc12)NCc1ccc2c(c1)OCO2,96*,0,0.34,0,100*,8
Cc1ccc(C2(C(F)(F)F)N=C3Sc4cc(C)ccc4N3C(=O)N2)cc1 (configuration not stated),21,0.9,x,0.8,15,12
O=C1S/C(=C/c2ccc(N3CCOCC3)o2)C(=O)N1Cc1ccc(F)cc1,0,0.8,-1.2,1,25,115*[fluorescence artefact?]
COc1ccc(S(=O)(=O)N(CC(=O)N2CCN(c3ccccc3OC)CC2)c2ccccc2)cc1,87*,0.2,-3.2,0.1,85*,x
Cc1ccc(S(=O)(=O)NC(=O)NCc2ccccn2)cc1,5,1,0.49,1,0,4
COc1ccc(C2(CNC(=O)Cc3ccccc3)CCCC2)cc1OC,35,0.4,0.7,0.7,62*,4
COc1ccc(Cn2c(CCC(=O)O)nc3cccnc32)cc1,7,1.1,0.013,0.9,-13,9
Cc1cc2oc(=O)cc(CN3CCCCC3)c2cc1C(C)C,32,0.9,-4.7*,0.7,7,6
C=CCn1c(=O)/c(=C2/SC(C)=C(C)N2CC)s/c1=C1/C(=O)N(CC)C(=S)N1c1ccccc1,-28,1.3,x,1.3,-28,17
COc1ccccc1C/C(N)=N/OC(=O)c1ccc(C)c([N+](=O)[O-])c1,-244,0.9,-1.4,3.4*,9,4
OCc1nc2ccccc2n1C/C=C/c1ccccc1,60*,0.1,-2.4,0.4,92*,2
COc1ccc(-n2cnc3c(sc4nccc(N(C)C)c43)c2=O)cc1,-60,1,-0.19,1.6,-4,10
CCOc1ccc2sc(NS(=O)(=O)c3ccc(OC)c(OC)c3)nc2c1,92*,0.7,-0.14,0.1,28,-1
CCOC(=O)N1CCN(C2=NC3(CCCCC3)C(C#N)C(=O)N2)CC1 (configuration not stated),0,1,-0.64,1,-1,6
Cc1ccccc1NC(=O)CSc1nc(N)c(C#N)c(-c2cccs2)c1C#N,53*,0.4,0.51,0.5,62*,19
CCCCOC(=O)n1c(SCC(=O)N(C)C)nc2ccccc21,77*,0.6,-0.067,0.2,44,8
SMILES,CYP2C9 inhib,CYP2C19 act,Cav3 T inh,CYP2C9 activ,CYP2C19 inhib,HIV Rev-RRE inh
Cc1nc2sc(C(c3ccco3)N3CCN(C(c4ccccc4)c4ccccc4)CC3)c(O)n2n1 (configuration not stated),33,0.8,-5.4*,0.7,20,x
Cc1ccc(S(=O)(=O)NCCSc2nnc(N)s2)cc1,-99,0,0.59,2*,96*,6
O=C(Cn1cc(C(=O)c2cccs2)c2ccccc21)NCC1CCCO1 (configuration not stated),47,0.3,0.38,0.5,67*,1
COc1ccc(OC)c(-n2c(C)ccc2-c2ccc(S(C)(=O)=O)cc2)c1,98*,0,-0.71,0,96*,2
CCOc1ccccc1-c1nnc(SCC(=O)Nc2ccccc2)o1,-138,0.6,-2.3,2.4*,41,13
CCn1nnc(NC(=O)CSc2ccc(Cl)cc2)n1,21,0.7,-0.26,0.8,26,x
NC(=O)CC(NSc1ccccc1[N+](=O)[O-])C(=O)O (configuration not stated),x,x,-0.35,x,x,x
O=C(CSc1nccn1Cc1ccccc1)Nc1nccs1,41,0.7,-0.62,0.6,35,3
CC(C)Oc1snc(Cl)c1C(N)=O,-11,0.9,x,1.1,15,-1
Nc1nc(NCc2c(F)cccc2Cl)nn1-c1ccccc1,-2,0.7,0.58,1,29,-1
O=C(NCc1cccc(Br)c1)c1cc(-c2ccccc2)nn1CC1CC(c2cccc([N+](=O)[O-])c2)=NO1 (configuration not stated),x,x,-1.8,x,x,x
COc1ccc(C2NCCn3cccc32)cc1 (configuration not stated),x,x,1.3,x,x,6
CCOc1ccc(NC(=O)N(CCCN2CCOCC2)Cc2cccnc2)cc1,54*,0.2,-0.032,0.5,78*,8
O/N=C1/CCCSc2ccccc21,-2,1.1,0.24,1,-8,8
COc1ccc(CC(=O)OCC(=O)Nc2ncc(Cl)cc2Cl)cc1OC,16,0.5,-0.00095,0.8,51*,7
CCOc1cc(C(=O)CSc2nnc(CNc3ccc(Cl)cc3)o2)ccc1NC(=O)CC,31,0.6,-0.12,0.7,42,12
Cc1ccc(-c2nnn(CC(=O)NCCc3ccc4c(c3)OCO4)n2)o1,89*,0.4,-1.9,0.1,60*,2
Cc1ccccc1CN1CCN(S(C)(=O)=O)CC1,x,x,0.35,x,x,2
Cc1nn(Cc2ccccc2)c(C)c1NC(=O)CSc1nnc(-c2cc(Cl)ccc2O)n1C,43,0.9,-0.014,0.6,14,5
C=CCNc1nc(Nc2ccc(OC)cc2)nc(OCC)n1,3,0.9,-2.1,1,10,4

# Compound activity as filed in PubChem.
